Blank lines part the entries; values can stand above or below the compound they belong to. The source made the active and inactive calls. The rule behind the calls is not given here.
Columns and labels:
CDK9/cyclin T1 [1] = biological target: T1, CDK9/cyclin T1 (Homo sapiens, UniProt P50750); experiment: Inhibition of CDK9/CycT1 (unknown origin) expressed in HEK293 cells using GST-CTDII as substrate
[2] = biological target: Rho-associated protein kinase 2 (Homo sapiens) (UniProt O75116); experiment: Inhibition of ROCK2 (unknown origin) at 1 uM
[3] = biological target: High affinity nerve growth factor receptor (Homo sapiens) (UniProt P04629); experiment: Inhibition of TrkA (unknown origin) at 1 uM
[4] = Cytotoxicity against human MT4 cells assessed as cell viability at 1250 nM after 7 days by MTT assay relative to control; format: cell-based; conditions: read-out: Activity
Method in brief: (§1)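 MT4 cells (2−3 × 10⁴/well) in RPMI1640 with 10% FCS, penicillin and streptomycin, exposed to compound at 2500 or 1250 nM for 7 days at 37 °C, 5% CO2. MTT added for 4 h, supernatant removed, formazan dissolved in DMSO, absorbance read at 540 nm. Viability expressed relative to untreated cells (100%).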

[5] = biological target: Tyrosine-protein kinase JAK3 (Homo sapiens) (UniProt P52333); experiment: Inhibition of JAK3 (unknown origin) at 1 uM
[6] = biological target: Serine/threonine-protein kinase Chk1 (Homo sapiens) (UniProt O14757); experiment: Inhibition of CHK1 (unknown origin) at 1 uM
[7] = biological target: Serine/threonine-protein kinase PAK 1 (Homo sapiens) (UniProt Q13153); experiment: Inhibition of PAK1 (unknown origin) at 1 uM
Sequence of Serine/threonine-protein kinase PAK 1 (Homo sapiens) (Q13153 whole entry): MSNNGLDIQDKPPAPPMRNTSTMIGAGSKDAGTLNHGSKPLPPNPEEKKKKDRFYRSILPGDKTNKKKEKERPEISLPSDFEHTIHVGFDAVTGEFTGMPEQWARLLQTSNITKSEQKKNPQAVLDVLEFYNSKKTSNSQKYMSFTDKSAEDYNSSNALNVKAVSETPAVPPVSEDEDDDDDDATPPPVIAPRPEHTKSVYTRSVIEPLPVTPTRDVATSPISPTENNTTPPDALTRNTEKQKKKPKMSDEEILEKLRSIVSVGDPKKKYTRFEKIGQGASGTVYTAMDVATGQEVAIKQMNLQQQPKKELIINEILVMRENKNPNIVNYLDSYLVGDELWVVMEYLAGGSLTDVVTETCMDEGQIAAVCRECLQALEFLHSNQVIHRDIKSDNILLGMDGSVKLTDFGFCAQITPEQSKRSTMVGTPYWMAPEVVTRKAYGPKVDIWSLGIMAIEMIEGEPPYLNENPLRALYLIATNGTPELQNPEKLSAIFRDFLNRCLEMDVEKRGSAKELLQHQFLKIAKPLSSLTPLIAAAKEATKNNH

[8] = biological target: Cyclin-dependent kinase 4/cyclin D1 (Homo sapiens) (UniProt P11802+P24385); experiment: Inhibition of CDK4/CycD1 (unknown origin) using FAM labeled peptide as substrate at 1 uM by IMAP FAM FP assay; format: protein-complex assay
Method in brief: (§2)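 Run by contract partners as an IMAP fluorescence polarization assay. […] Enzyme amount was set to give 50% substrate turnover. Compounds were added in DMSO, IMAP binding solution added after the kinase step, then FP read.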

[9] = biological target: Tyrosine-protein kinase ABL1 (Homo sapiens) (UniProt P00519); experiment: Inhibition of ABL (unknown origin) at 1 uM
[10] = biological target: Fibroblast growth factor receptor 3 (Homo sapiens) (UniProt P22607); experiment: Inhibition of FGFR3 (unknown origin) at 1 uM
[11] = biological target: Tyrosine-protein kinase CSK (Homo sapiens) (UniProt P41240); experiment: Inhibition of CSK (unknown origin) at 1 uM
[12] = biological target: Protein kinase C alpha type (Homo sapiens) (UniProt P17252); experiment: Inhibition of PKCalpha (unknown origin) at 1 uM
[13] = biological target: Mast/stem cell growth factor receptor Kit (Homo sapiens) (UniProt P10721); experiment: Inhibition of cKIT (unknown origin) at 1 uM
[14] = biological target: Receptor tyrosine-protein kinase erbB-2 (Homo sapiens) (UniProt P04626); experiment: Inhibition of ERBB2 (unknown origin) at 1 uM
[15] = biological target: Platelet-derived growth factor receptor beta (Homo sapiens) (UniProt P09619); experiment: Inhibition of PDGFRb (unknown origin) at 1 uM
[16] = biological target: Serine/threonine-protein kinase B-raf (Homo sapiens) (UniProt P15056); experiment: Inhibition of bRAF (unknown origin) at 1 uM
Sequence of Serine/threonine-protein kinase B-raf (Homo sapiens) (P15056 whole entry): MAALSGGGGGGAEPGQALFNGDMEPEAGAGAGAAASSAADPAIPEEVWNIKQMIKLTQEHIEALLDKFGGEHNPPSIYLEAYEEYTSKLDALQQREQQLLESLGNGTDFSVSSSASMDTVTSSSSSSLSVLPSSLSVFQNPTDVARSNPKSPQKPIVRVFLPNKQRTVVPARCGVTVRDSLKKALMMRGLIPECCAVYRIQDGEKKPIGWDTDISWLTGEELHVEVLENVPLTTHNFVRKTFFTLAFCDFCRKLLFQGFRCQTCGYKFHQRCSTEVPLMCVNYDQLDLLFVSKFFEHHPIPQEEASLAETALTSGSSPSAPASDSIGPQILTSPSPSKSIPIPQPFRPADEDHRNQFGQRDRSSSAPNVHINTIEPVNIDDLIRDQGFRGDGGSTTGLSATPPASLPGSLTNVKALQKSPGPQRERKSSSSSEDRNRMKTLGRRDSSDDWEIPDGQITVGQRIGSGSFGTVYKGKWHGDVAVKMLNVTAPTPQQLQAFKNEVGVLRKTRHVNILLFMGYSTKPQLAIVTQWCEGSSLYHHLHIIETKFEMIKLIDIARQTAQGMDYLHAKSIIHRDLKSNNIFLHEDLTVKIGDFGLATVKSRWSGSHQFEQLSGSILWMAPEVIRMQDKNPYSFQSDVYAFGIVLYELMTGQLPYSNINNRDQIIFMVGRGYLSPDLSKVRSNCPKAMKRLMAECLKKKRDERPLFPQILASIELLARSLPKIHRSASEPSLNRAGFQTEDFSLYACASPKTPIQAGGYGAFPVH

[17] = Cytotoxicity against human MT4 cells assessed as cell viability at 2500 nM after 7 days by MTT assay relative to control; format: cell-based; conditions: read-out: Activity; method in brief: as §1
[18] = biological target: Proto-oncogene tyrosine-protein kinase receptor Ret (Homo sapiens) (UniProt P07949); experiment: Inhibition of RET (unknown origin) at 1 uM
[19] = biological target: T2, CDK9/cyclin T1 (Homo sapiens) (UniProt O60563+P50750); experiment: Inhibition of CDK9/CycT1 (unknown origin) using TAMRA-Rbtide and ATP as substrate at 1 uM after 1 hr; format: protein-complex assay
[20] = biological target: Tyrosine-protein kinase receptor UFO (Homo sapiens) (UniProt P30530); experiment: Inhibition of AXL (unknown origin) at 1 uM
[21] = biological target: Tyrosine-protein kinase SYK (Homo sapiens) (UniProt P43405); experiment: Inhibition of SYK (unknown origin) at 1 uM
[22] = biological target: Insulin receptor (Homo sapiens) (UniProt P06213); experiment: Inhibition of INSR (unknown origin) at 1 uM
[23] = biological target: Angiopoietin-1 receptor (Homo sapiens) (UniProt Q02763); experiment: Inhibition of TIE2 (unknown origin) at 1 uM
[24] = biological target: Receptor-type tyrosine-protein kinase FLT3 (Homo sapiens) (UniProt P36888); experiment: Inhibition of FLT3 (unknown origin) at 1 uM
[25] = biological target: Serine/threonine-protein kinase pim-1 (Homo sapiens) (UniProt P11309); experiment: Inhibition of PIM1 (unknown origin) at 1 uM
[26] = biological target: Vascular endothelial growth factor receptor 2 (Homo sapiens) (UniProt P35968); experiment: Inhibition of VEGFR2 (unknown origin) at 1 uM
[27] = biological target: Serine/threonine-protein kinase PAK 4 (Homo sapiens) (UniProt O96013); experiment: Inhibition of PAK4 (unknown origin) at 1 uM
Sequence of Serine/threonine-protein kinase PAK 4 (Homo sapiens) (O96013 whole entry, looked up): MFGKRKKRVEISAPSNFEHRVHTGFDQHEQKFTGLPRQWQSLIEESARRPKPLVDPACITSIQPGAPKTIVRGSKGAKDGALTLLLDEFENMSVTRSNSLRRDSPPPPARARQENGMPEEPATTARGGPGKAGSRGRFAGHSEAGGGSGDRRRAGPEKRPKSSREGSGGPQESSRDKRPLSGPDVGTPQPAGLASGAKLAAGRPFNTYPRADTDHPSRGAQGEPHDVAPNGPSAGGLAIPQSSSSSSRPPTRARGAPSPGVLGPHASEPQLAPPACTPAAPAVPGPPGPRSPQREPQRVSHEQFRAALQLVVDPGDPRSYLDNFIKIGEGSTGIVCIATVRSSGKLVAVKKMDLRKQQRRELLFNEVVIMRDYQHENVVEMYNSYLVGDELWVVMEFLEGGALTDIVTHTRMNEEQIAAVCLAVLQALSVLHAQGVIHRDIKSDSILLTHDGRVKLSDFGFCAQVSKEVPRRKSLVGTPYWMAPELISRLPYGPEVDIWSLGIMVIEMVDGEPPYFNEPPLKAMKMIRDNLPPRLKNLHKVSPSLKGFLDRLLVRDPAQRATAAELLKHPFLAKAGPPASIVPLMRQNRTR

[28] = biological target: RAC-alpha serine/threonine-protein kinase (Homo sapiens) (UniProt P31749); experiment: Inhibition of AKT1 (unknown origin) at 1 uM
[29] = biological target: Proto-oncogene tyrosine-protein kinase Src (Homo sapiens) (UniProt P12931); experiment: Inhibition of SRC (unknown origin) at 1 uM
[30] = biological target: Interleukin-1 receptor-associated kinase 4 (Homo sapiens) (UniProt Q9NWZ3); experiment: Inhibition of IRAK4 (unknown origin) at 1 uM
[31] = tested on: Human immunodeficiency virus 1; experiment: Antiviral activity against HIV1 HTLV-3B infected in human MT4 cells assessed as inhibition of virus proliferation by measuring host cell viability at 1250 nM relative to control; format: functional
Method in brief: (§3)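 HIV-1 HTLV-IIIB (3400 TCID50/mL per well; titre set by virus yield assay) infected MT4 cells, 2−3 × 10⁴/well in RPMI1640 with 10% FCS, penicillin and streptomycin, cultured as for the 7-day viability assay (37 °C, 5% CO2). Test compounds were at 1250 nM and AZT control at 25 nM. Read-out was MTT (4 h, DMSO, A540), given relative to infected untreated cells (100%).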

[32] = biological target: Cyclin-dependent kinase 2/cyclin E1 (Homo sapiens) (UniProt P24864+P24941); experiment: Inhibition of CDK2/CycE (unknown origin) using FAM labeled peptide as substrate at 1 uM by IMAP FAM FP assay; format: protein-complex assay; method in brief: as §2
[33] = biological target: T2, CDK9/cyclin T1 (Homo sapiens); experiment: Competitive inhibition of CDK9/CycT1 (unknown origin) using ATP as substrate; format: protein-complex assay
Method in brief: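 Kinase inhibition measured with inhibitor held constant at 260 nM across five ATP concentrations, printed as 1.33, 4, 12 (K_mATP), 36 and 108 […]. Ki taken from measured IC50 via the Cheng−Prusoff equation, with the IC50/Ki ratio compared across ATP levels.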

[34] = biological target: Inhibitor of nuclear factor kappa-B kinase subunit beta (Homo sapiens) (UniProt O14920); experiment: Inhibition of IKKbeta (unknown origin) at 1 uM
CDK9/cyclin T1 [35] = biological target: T1, CDK9/cyclin T1; experiment: Inhibition of CDK9/CycT1 (unknown origin) using TAMRA-Rbtide and ATP as substrate after 1 hr; format: protein-complex assay
[36] = biological target: Serine/threonine-protein kinase mTOR (Homo sapiens) (UniProt P42345); experiment: Inhibition of mTOR (unknown origin) at 1 uM
[37] = biological target: Epithelial discoidin domain-containing receptor 1 (Homo sapiens) (UniProt Q08345); experiment: Inhibition of DDR1 (unknown origin) at 1 uM
[38] = biological target: Hepatocyte growth factor receptor (Homo sapiens) (UniProt P08581); experiment: Inhibition of cMET (unknown origin) at 1 uM
Sequence of Hepatocyte growth factor receptor (Homo sapiens) (P08581 whole entry): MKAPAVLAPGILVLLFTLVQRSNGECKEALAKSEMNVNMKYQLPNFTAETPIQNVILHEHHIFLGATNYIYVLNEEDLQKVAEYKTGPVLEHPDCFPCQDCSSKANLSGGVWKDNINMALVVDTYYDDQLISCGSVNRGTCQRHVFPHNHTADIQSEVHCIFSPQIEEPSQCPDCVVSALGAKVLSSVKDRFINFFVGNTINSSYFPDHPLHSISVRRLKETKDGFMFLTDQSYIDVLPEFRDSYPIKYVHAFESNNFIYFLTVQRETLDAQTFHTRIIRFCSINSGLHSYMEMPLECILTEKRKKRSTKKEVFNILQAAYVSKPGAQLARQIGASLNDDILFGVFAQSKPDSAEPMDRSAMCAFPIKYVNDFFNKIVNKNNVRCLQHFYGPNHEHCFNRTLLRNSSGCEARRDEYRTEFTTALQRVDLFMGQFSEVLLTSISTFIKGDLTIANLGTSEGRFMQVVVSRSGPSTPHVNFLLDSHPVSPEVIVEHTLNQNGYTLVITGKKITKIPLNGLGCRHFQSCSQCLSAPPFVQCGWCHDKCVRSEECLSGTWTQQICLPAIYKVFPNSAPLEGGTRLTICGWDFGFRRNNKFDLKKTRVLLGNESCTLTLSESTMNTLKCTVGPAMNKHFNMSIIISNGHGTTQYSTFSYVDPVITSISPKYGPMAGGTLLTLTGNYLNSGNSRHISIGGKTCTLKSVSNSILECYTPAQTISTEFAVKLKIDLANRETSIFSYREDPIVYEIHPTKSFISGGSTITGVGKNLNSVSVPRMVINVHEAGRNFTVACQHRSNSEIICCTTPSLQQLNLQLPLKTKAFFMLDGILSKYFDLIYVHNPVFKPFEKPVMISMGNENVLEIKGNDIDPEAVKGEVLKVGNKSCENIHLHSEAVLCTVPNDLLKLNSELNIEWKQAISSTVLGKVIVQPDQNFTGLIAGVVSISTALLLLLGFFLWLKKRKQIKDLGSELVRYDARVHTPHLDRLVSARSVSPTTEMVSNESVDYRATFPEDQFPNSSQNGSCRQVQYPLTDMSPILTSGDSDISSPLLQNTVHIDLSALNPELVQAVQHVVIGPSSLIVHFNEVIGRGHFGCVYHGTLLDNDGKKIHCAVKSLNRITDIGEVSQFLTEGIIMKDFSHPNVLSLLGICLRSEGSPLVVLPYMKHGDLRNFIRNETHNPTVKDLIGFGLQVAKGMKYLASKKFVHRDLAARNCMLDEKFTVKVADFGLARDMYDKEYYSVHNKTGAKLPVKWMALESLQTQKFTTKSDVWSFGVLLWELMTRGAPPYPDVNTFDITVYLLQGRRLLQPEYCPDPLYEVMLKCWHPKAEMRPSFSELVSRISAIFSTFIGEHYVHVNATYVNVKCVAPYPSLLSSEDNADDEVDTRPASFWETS

[39] = biological target: Interleukin-1 receptor-associated kinase 3 (Homo sapiens) (UniProt Q9Y616); experiment: Binding to IRAK3 (unknown origin) at 1 uM
CDK9/cyclin T1 [40] = biological target: T1, CDK9/cyclin T1; experiment: Inhibition of CDK9/CycT1 (unknown origin); format: protein-complex assay
[41] = tested on: Human immunodeficiency virus 1; experiment: Antiviral activity against HIV1 HTLV-3B infected in human MT4 cells assessed as inhibition of virus proliferation by measuring host cell viability at 25 nM relative to control; format: functional; method in brief: as §3

T1 sequence (O60563 whole entry): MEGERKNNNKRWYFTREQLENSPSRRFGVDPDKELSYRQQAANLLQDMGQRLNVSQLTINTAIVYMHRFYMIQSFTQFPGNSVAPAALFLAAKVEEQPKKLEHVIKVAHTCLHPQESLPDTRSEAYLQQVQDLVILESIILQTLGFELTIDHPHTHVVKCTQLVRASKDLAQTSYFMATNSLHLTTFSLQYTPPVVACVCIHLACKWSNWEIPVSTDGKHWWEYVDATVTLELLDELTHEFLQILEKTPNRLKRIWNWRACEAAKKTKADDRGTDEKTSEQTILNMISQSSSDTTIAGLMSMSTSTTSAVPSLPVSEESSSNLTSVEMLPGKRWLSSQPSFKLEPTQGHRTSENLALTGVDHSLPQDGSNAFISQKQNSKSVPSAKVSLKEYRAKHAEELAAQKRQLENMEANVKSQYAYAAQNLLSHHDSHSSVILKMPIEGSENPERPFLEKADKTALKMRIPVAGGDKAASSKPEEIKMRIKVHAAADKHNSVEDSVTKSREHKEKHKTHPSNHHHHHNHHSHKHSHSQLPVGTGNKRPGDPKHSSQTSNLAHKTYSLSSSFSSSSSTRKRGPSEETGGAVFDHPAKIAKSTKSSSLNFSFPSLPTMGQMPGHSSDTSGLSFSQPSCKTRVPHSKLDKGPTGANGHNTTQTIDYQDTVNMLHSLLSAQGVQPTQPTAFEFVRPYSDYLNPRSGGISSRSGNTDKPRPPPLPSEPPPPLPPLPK
T1 sequence (P50750 whole entry): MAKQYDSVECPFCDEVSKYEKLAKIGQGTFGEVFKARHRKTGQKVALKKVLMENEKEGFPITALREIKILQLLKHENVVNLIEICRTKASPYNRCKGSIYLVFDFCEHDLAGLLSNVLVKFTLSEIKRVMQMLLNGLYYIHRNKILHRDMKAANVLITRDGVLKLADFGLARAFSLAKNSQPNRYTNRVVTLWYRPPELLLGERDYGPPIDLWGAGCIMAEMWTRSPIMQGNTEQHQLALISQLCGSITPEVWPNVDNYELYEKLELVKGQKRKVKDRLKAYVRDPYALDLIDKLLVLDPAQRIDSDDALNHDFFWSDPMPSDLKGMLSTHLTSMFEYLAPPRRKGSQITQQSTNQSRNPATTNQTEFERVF

Structure (SMILES): COc1ccccc1-c1cc(Nc2ccc(C)c(NS(C)(=O)=O)c2)ncn1
IC50 (CDK9/cyclin T1 [1]): 30 nM

Structure (SMILES): CCCP(=O)(Cc1cccc(Nc2cc(-c3ccccc3OC)ncn2)c1)OCC (centres undefined)
inhibition [2]: 7%
inhibition [3]: -1%
viability at 168 h, 1.25 µM [4]: 66%
inhibition [5]: 0%
inhibition [6]: 14%
inhibition [7]: 10%
inhibition [8]: 14%
inhibition [9]: 9%
inhibition [10]: 1%
inhibition [11]: 14%
inhibition [12]: 9%
inhibition [13]: 16%
inhibition [14]: 5%
inhibition [15]: 2%
inhibition [16]: 5%
viability at 168 h, 2.5 µM [17]: 81%
inhibition [18]: 16%
inhibition [19]: 95%
inhibition [20]: 7%
inhibition [21]: -1%
inhibition [22]: 2%
inhibition [23]: 5%
inhibition [24]: 6%
inhibition [25]: -2%
inhibition [26]: 6%
inhibition [27]: 19%
inhibition [28]: -1%
inhibition [29]: 4%
inhibition [30]: 9%
Host cell viability relative to infected untreated cells [31]: 131%
inhibition [32]: 23%
competitive inhibition (qualitative) [33]: Active
inhibition [34]: 7%
IC50 (CDK9/cyclin T1 [35]): 296 nM
inhibition [36]: 9%
inhibition [37]: 7%
inhibition [38]: 6%

Structure (SMILES): CCCP(=O)(O)Cc1cccc(Nc2cc(-c3ccccc3OCc3ccccc3)ncn2)c1
viability at 168 h, 1.25 µM [4]: 158%
viability at 168 h, 2.5 µM [17]: 141%
Host cell viability relative to infected untreated cells [31]: 141%
IC50 (CDK9/cyclin T1 [35]): 142 nM
residual activity [39]: 18%

Structure (SMILES): Cc1cn([C@H]2C[C@H](N=[N+]=[N-])[C@@H](CO)O2)c(=O)[nH]c1=O [ZIDOVUDINE]
Activity [41]: 132%

Structure (SMILES): CCOP(=O)(CC)Cc1cccc(Nc2cc(-c3ccccc3OC)ncn2)c1 (centres undefined)
inhibition [2]: 14%
inhibition [3]: 8%
viability at 168 h, 1.25 µM [4]: 94%
inhibition [5]: 9%
inhibition [6]: 12%
inhibition [7]: 20%
inhibition [8]: 24%
inhibition [9]: 20%
inhibition [10]: 8%
inhibition [11]: 24%
inhibition [12]: 8%
inhibition [13]: 28%
inhibition [14]: 11%
inhibition [15]: 18%
inhibition [16]: 0%
viability at 168 h, 2.5 µM [17]: 94%
inhibition [18]: 34%
inhibition [19]: 98%
inhibition [20]: 21%
inhibition [21]: 8%
inhibition [22]: 12%
inhibition [23]: 10%
inhibition [24]: 12%
inhibition [25]: 8%
inhibition [26]: 11%
inhibition [27]: 25%
inhibition [28]: 11%
inhibition [29]: 18%
inhibition [30]: 16%
Host cell viability relative to infected untreated cells [31]: 105%
inhibition [32]: 36%
competitive inhibition (qualitative) [33]: Active
inhibition [34]: 15%
IC50 (CDK9/cyclin T1 [35]): 197 nM
inhibition [36]: 3%
inhibition [37]: 13%
inhibition [38]: 22%

Second part, the compound after the results:

IC50 (CDK9/cyclin T1 [40]): 129 nM
Structure (SMILES): Cc1ccc(Nc2cc(-c3cccc(N)c3)ncn2)cc1NS(C)(=O)=O

IC50 (CDK9/cyclin T1 [40]): 170 nM
Structure (SMILES): COc1ccccc1-c1cc(Nc2cccc(NS(N)(=O)=O)c2)ncn1

IC50 (CDK9/cyclin T1 [1]): 52 nM
Structure (SMILES): COc1ccccc1-c1cc(Nc2cccc(S(N)(=O)=O)c2)ncn1
